Measurements as given in the EternaBench riboswitch data.

System: MS2 coat protein
Assay: apparent Kd, MS2 coat protein; higher = weaker binding; RNA-MaP array; FMN 200 µM where present
How it was run: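 The apparent Kd comes from binding curves fitted cluster by cluster, filtered, and summarised as a median. Those curves followed SNAP-549-labelled MS2 coat protein from 0.7 or 1.5 nM, doubling to 3 µM, on Illumina sequencing-chip clusters where stalled E. coli RNA polymerase had transcribed the designs, without and then with constant ligand. The buffer was 100 mM Tris-HCl pH 7.5, 80 mM KCl, 4 mM MgCl2, BSA, DTT, yeast tRNA and Tween-20, and green signal was normalised to red-channel RNA signal and control-cluster median Fmax.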

[1] = designed as: OFF switch for flavin mononucleotide, no ligand
[2] = ligand present: flavin mononucleotide, designed as: OFF switch for flavin mononucleotide
[3] = designed as: ON switch for flavin mononucleotide, no ligand
[4] = ligand present: flavin mononucleotide, designed as: ON switch for flavin mononucleotide

Sequence | apparent Kd [1] | apparent Kd [2] | apparent Kd [3] | apparent Kd [4]
AACCAGUUGGUAGGAUAUGGUGCAGUGCUCGUACCAGAAGGACCAACAUGAGGAUCACCCAUGUUGGAAAGUCAACAUUAAUGA | 6.23 nM | 16.4 nM |  | 
AACCUAUUACAGAAGGCCAGCUACAUGAGGAUCACCCAUGUCGAGUCAUGGAGGAUAUGUAGUAAUUUACUCACAGAUGAGUGC |  |  | 25.8 nM | 5.31 nM
AACCUAUUACAGAAGGCCAGCUACAUGAGGAUCACCCAUGUCGAGUCAUGGAGGAUAUGUAGUAAUUUACUCGCAGAUAAGUGC |  |  | 22.6 nM | 4.45 nM
AACUACCCGUCAGGAUAUCGCCGUAGGUCCUCGGGUCUCGCCGUCAUACAUGAGGAUCACCCAUGUGAGAAGGGACGGGUUUCA | 20.9 nM | 136 nM |  | 
AACUAGCUAGGAUAUACAUGAGGAUCACCCAUGUAAAAAAAAAAAAAAAGAUUUAUAUGUAGAAGGAGCUAGUA | 40.1 nM | 65.8 nM |  | 
AACUCACAUGAGGAUCACCCAUGUGAGGAUAUAUUAAUAUGUAUGUUAUUAUGUAUUGAUAGAAGGCGCGUGAU | 46.3 nM | 49.1 nM |  | 
AACUGACAUGAGGAUCACCCAUGUCAGGAUAUGCUUCAUAAAAACAAACAAAAAUGAUGCAGAAGGGACAUGGA | 16.6 nM | 41.6 nM |  | 
AACUGCGCAUGAGGAUAUCCCGGACAUGAGGAUCACCCAUGUAAGCACAAGGGAGAAGGCAUGUGCCUCAAUUAGUUCCCACAA |  |  | 61.9 nM | 7.08 nM
AAGAAACAUGAGGAUCACCCAUGUGAGGAUAUGAAAAAGAAAAGAAAAGAAAGAAGAAUCAGAAGGCACAAAGC | 26 nM | 32.7 nM |  | 
AAGAAAGAAACAUAGGAUAUCAAGAAUAUAACAUGAGGAUCACCCAUGUAAAUACGAAAGUAUAAUGAGAAGGAUGGAUGAUCUUC |  |  | 93.7 nM | 89 nM
AAGAAAGAAACAUAGGAUAUCAAGGAUAUAACAUGAGGAUCACCCAUGUAAAUACGAAAGUAUAAUGAGAAGGAUGGAUGAUCUAC |  |  | 238 nM | 437 nM
AAGAAAGAAACGCAGGAUAUGCAAAACAAAACAUGAGGAUCACCCAUGUCAAACAAACAAACAAAGCAGAAGGGCGAAAGAAAGAA |  |  | 23.1 nM | 16.4 nM
AAGAAGAUAGGAUAUACGAGGAGAGGAGAGAAGAGGUGAGGACAUGAGGAUCACCCAUGUAGAAGGAUCAGGAA | 46.6 nM | 35.6 nM |  | 
AAGAAGUCAGGAUAUCCAUGGCGGCACUUGCGUGGUGGCGUGGAGAAGGGACAUGAGGAUCACCCAUGUAAAGG | 149 nM | 173 nM |  | 
AAGAAGUCAGGAUAUCCUGCUCGUCACUUGCGUGAUGAGUAGGAGAAGGGACAUGAGGAUCACCCAUGUAAAGC | 46.4 nM | 43.1 nM |  | 
AAGAAGUCAGGAUAUGCAUGGCGGGACUUGCGUCGUGGCGUGCAGAAGGGACAUGAGGAUCACCCAUGUGGAGG | 162 nM | 222 nM |  | 
AAGAGACAUCAGAAGGGAGCCCGAACGCACGGCUCAGGAUAUGAGAUCUUAUGUAGUACGACAUGAGGAUCACCCAUGUCCGCG |  |  | 36.2 nM | 8.27 nM
AAGAGGCUAGGAUAUACAUGAGGAUCACCCAUGUGAGGGCACGGCCGGCGCGUGGCCGGUAGAAGGAGUCAAAA | 21.3 nM | 22.6 nM |  | 
AAGAGUGCAGGAUAUACUUGUUAGGACGGUUGGAUGAUUUGACAUGAGGAUCACCCAUGUAGAAGGGCAGAGAG | 155 nM | 129 nM |  | 
AAGAUGCCUCCUGCUGGUGGGAGACAUGAGGAUCACCCAUGUCAGGAUAUCGGUUAAAGAGGACACGAGAAGGGACAGGAGUAC | 8.19 nM | 9.23 nM |  | 
AAGCAACAUGAGGAUCACCCAUGUAGCAGGGUCAGAGGAUAUUUGAGCUUGGCGAGGGUUAAAGAAGGUUGAUAUC |  |  | 38.8 nM | 43.6 nM

Sequence | apparent Kd [1] | apparent Kd [2] | apparent Kd [3] | apparent Kd [4]
AAGCCCUGAGGAUAUCCCAACUCGCACAUGAGGAUCACCCAUGUCCUUCUCUGGGUUUCGGGAGAAGGCAGGUCUC | 348 nM | 161 nM |  | 
AAGCCUCUUGUCAGGAUAUCUGUCGGUCCUCCAAGAGAGAAGGGACAUGAGGAUCACCCAUGUAAGCCCAGGGA | 16.1 nM | 27.9 nM |  | 
AAGGAGUAAGGAUAUGCUGCUCGUCACUUGCGUGAUGAGUAGCAGAAGGUACAUGAGGAUCACCCAUGUAAAGA | 27.4 nM | 20.1 nM |  | 
AAGGAGUUAGGAUAUGCUGCUCGUCACUUGCGUGAUGAGUAGCAGAAGGGACAUGAGGAUCACCCAUGUAAAGA | 41.9 nM | 21.9 nM |  | 
AAGGAUAGAGGAUAUACAUAGAUACAGAUUCAUGUGGUCCUACAUGAGGAUCACCCAUGUAGAAGGCUAUCCUA | 240 nM | 56.8 nM |  | 
AAGGGUACUUUCGGAACGACAUGAGGAUCACCCAUGUAUACUGAGGAUAUCUACUACUAAGGACGGGAGAAGGCAGUGUAAUGU | 18 nM | 20.3 nM |  | 
AAGGUCAAGAUAGGAUAUGUUUCAUGAUAGAUAACAGAAGGAUCUAGAACAUGAGGAUCACCCAUGUGGCACAUAGAGUGGUGA |  |  | 429 nM | 441 nM
AAGUACCGGUGAGGAUAUUUUUAAUAGAACUUUAUGAUAUACAUGAGGAUCACCCAUGUUACUUUAAAGAAGGCAUCGGAUUAA | 18 nM | 14.8 nM |  | 
AAGUAGACGGUGAGGAUAUAGGUCGAACGACCGAUCUAGAAGGCACAUGAGGAUCACCCAUGUGGGUAACGUCG | 17.9 nM | 19.6 nM |  | 
AAGUAGAUCCGAGGAUAUACAAAGUGGAAUCGCUACAUGAGGAUCACCCAUGUAGAAGGCGGAUCUACAGGUACUAAAGUACCA | 8.01 nM | 68.3 nM |  | 
AAGUAGAUCCGAGGAUAUACAAUCCGGAAACGGUACAUGAGGAUCACCCAUGUAGAAGGCGGAUCUACAGGUACUAAAGUACCC | 5.61 nM | 8.06 nM |  | 
AAGUAGAUCCGAGGAUAUACAAUCCGGAAACGGUACAUGAGGAUCACCCAUGUAGAAGGCGGAUCUACAGGUACUAAAGUACCU | 5.58 nM | 7.98 nM |  | 
AAGUAGGUAGGAUAUACAUGGAUAUACAUUCAUGUGGACCUACAUGAGGAUCACCCAUGUAGAAGGACCUACAA | 34.8 nM | 64.2 nM |  | 
AAGUAUAGAGGAUAUAGUAGGUACAACAUGAGGAUCACCCAUGUUCUUCAUAACGUAUUUCUAGAAGGCUGAUAAA | 156 nM | 353 nM |  | 
AAGUAUAGAGGAUAUAGUGAGUACUACAUGAGGAUCACCCAUGUUCUUCGUUACGUAUUUCUAGAAGGCUGAUAAA | 105 nM | 248 nM |  | 
AAGUCAGCAGGAUAUGCGAUGGUGUACUAGGUAGUUUACCCACAUGAGGAUCACCCAUGUAGAAGGGCUGGCUA | 59.1 nM | 148 nM |  | 
AAGUCGACGGUGAGGAUAUCGGUUGAACGACAGAUCGAGAAGGCACAUGAGGAUCACCCAUGUGGGUAACGUCG | 19.3 nM | 31.8 nM |  | 
AAGUCGAGCGUGAGGAUAUCGUUUGAACGACAGAGCGAGAAGGCACAUGAGGAUCACCCAUGUGAUUAAGCUCG | 15.6 nM | 19.9 nM |  | 
AAGUCGAGUGUGAGGAUAUUGACCGGACGACCCAUCGAGAAGGCACAUGAGGAUCACCCAUGUGAUUCAGCUCA | 17 nM | 23 nM |  | 
AAGUGCAUAGGAUAUAUAUGGAUAUACAUUUAUGUAGAACUACAUGAGGAUCACCCAUGUAGAAGGAUGCAAUA | 21.5 nM | 36.8 nM |  | 
AAGUGUAUAGGAUAUGCGUGGAAAAGGUGUAUUCACCAGCGACAUGAGGAUCACCCAUGUAGAAGGGUAUGUAA | 94.6 nM | 54.5 nM |  | 
